# What was measured:
# [1] = target: GABA-A receptor; anion channel (Bos taurus) (UniProt P10063+P08220+P20237+P08219+P10064+P22300); experiment: Inhibition of specific [3H]flunitrazepam binding to Benzodiazepine receptor in bovine brain membranes at 34 uM; format: cell membranes
# [2] = target: GABA-A receptor; anion channel; experiment: Inhibitory concentration against [3H]flunitrazepam binding to Benzodiazepine receptor in bovine brain membranes; format: cell membranes
# In short: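 Membranes were made by homogenizing in ice-cold 0.32 M sucrose with protease inhibitors, spinning at 48000g, and osmotically shocking in 50 mM Tris-HCl. Membranes (0.4-0.5 mg protein, Lowry) were incubated with 1.0 nM [3H]flunitrazepam in 50 mM Tris-HCl at 0 °C for 90 min, then filtered and counted by scintillation. Nonspecific binding was defined with 10 μM diazepam. IC50 came from log-probit analysis of 4-6 concentrations, each in triplicate.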
Compound,inhibition [1],IC50 [2]
Cc1nn(-c2cccc(Cl)c2)c2c1c(Cl)nc1ccccc12,21%,
Cc1ccc(-n2nc(C)c3c(=O)n(C)c4ccccc4c32)cc1,63%,
Cc1ccc(-n2nc(C)c3c(O)nc4ccccc4c32)cc1,65%,
Cc1nn(-c2cccc(Cl)c2)c2c1c(O)nc1ccccc12,94%,4.4 µM
Cc1cccc(-n2nc(C)c3c(=O)n(C)c4ccccc4c32)c1,95%,0.26 µM
Cc1nn(-c2ccccc2)c2c1c(N1CCOCC1)nc1ccccc12,8%,
Cc1nn(-c2ccccc2)c2c1c(N1CCN(C)CC1)nc1ccccc12,41%,
Cc1nn(-c2ccccc2)c2c1c(=O)n(C)c1ccccc21,85%,3.4 µM
Cc1nn(-c2ccc(Cl)cc2)c2c1c(=O)n(C)c1ccccc21,78%,2.7 µM
Cc1nn(-c2ccccc2)c2c1c(O)nc1ccccc12,62%,
Cc1nn(-c2cccc(Cl)c2)c2c1c(N1CCN(C)CC1)nc1ccccc12,49%,
Cc1nn(-c2cccc(Cl)c2)c2c1c(=O)n(C)c1ccccc21,96%,1 µM
Cc1nn(-c2ccc(Cl)cc2)c2c1c(N1CCN(C)CC1)nc1ccccc12,23%,
Cc1[nH]nc2c1c(=O)[nH]c1ccccc12,47%,
COc1nc2ccccc2c2c1c(C)nn2-c1cccc(Cl)c1,18%,
Cc1nn(-c2cccc(Cl)c2)c2c1c(N1CCOCC1)nc1ccccc12,24%,
Cc1cccc(-n2nc(C)c3c(O)nc4ccccc4c32)c1,97%,9 µM
Cc1nn(-c2ccc(Cl)cc2)c2c1c(O)nc1ccccc12,70%,22 µM
Cc1cccc(-n2nc(C)c3c(N4CCOCC4)nc4ccccc4c32)c1,7%,
Cc1cccc(-n2nc(C)c3c(N4CCN(C)CC4)nc4ccccc4c32)c1,44%,
Cc1cccc(-n2nc(C)c3c(Cl)nc4ccccc4c32)c1,21%,

# Reference: ChEMBL document CHEMBL1123403, “Pyrazolo[4,5-c]quinolines. 2. Synthesis and specific inhibition of benzodiazepine receptor binding” (J Med Chem, 1986)
